# Measured values gathered from unrelated publications.
# Each line is one published result; the experiments were not run side by side.
# Cell line: NCI-H522
# Effect on: cell growth or viability
SMILES,assay,setting,endpoint,value
COc1ccc(-c2ccc(-c3ccc(C(=N)N)nc3)s2)cc1,SRB,,GI50,1900 nM
COc1ccc(C(=O)/C=C/c2cccc3ccccc23)cc1S(N)(=O)=O,SRB,48 h,GI50,1600 nM
CCCCc1n(Cc2ccc3ccccc3n2)cc[n+]1Cc1ccc2ccccc2n1,SRB,,TGI,4190 nM
COc1ccc(C(=O)/C=C/c2cccnc2)cc1S(N)(=O)=O,SRB,48 h,GI50,10500 nM
CCc1n(Cc2ccc3ccccc3n2)cc[n+]1Cc1ccc2ccccc2c1,SRB,,TGI,986 nM
S=C([S][Au-][P+](CCCCCC[P+]([Au-][S]C(=S)n1cccn1)(c1ccccc1)c1ccccc1)(c1ccccc1)c1ccccc1)n1cccn1,SRB,,GI50,1620 nM
COc1ccc(-c2ccc(-c3ccc(C(=N)N)nc3)s2)cc1Cl,SRB,,GI50,2100 nM
c1ccc2cc(Cn3cc[n+](Cc4ccc5ccccc5c4)c3)ccc2c1,SRB,,TGI,3110 nM
COc1ccc(C2=Nn3c(NN=C4C(=O)Nc5ccc(OC)cc54)nnc3SC2)cc1,SRB,10 µM,inhibition,25%
COc1ccc(C(=O)/C=C/c2ccccc2Br)cc1S(N)(=O)=O,SRB,48 h,GI50,1800 nM
CCCc1n(Cc2ccc3ccccc3n2)cc[n+]1Cc1ccc2ccccc2c1,SRB,,TGI,1130 nM
O=C1NC(=NCc2cccs2)S/C1=C\c1ccc2ncccc2c1,,,IC50,> 10000 nM
COc1ccc(C(=O)/C=C/c2cccc(Br)c2)cc1S(N)(=O)=O,SRB,48 h,GI50,1600 nM
